Measurements pooled from the literature.
Target: TGF-beta receptor type-1 (TGFBR1, Homo sapiens, UniProt P36897)
One construct used (P36897 1-503): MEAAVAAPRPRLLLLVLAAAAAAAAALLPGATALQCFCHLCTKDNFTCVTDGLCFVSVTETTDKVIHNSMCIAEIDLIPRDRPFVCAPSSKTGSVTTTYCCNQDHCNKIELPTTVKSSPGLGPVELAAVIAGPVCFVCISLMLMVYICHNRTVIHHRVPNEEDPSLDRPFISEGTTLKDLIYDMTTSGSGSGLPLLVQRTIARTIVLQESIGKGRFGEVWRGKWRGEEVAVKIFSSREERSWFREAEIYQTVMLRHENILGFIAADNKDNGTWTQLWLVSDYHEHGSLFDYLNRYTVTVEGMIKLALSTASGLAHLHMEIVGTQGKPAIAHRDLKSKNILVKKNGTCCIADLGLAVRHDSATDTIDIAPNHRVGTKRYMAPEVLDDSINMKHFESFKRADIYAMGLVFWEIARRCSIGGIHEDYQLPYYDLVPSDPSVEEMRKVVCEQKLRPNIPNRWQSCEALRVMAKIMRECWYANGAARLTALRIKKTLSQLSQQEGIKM

Structure (SMILES) | assay | setting | endpoint | result
COc1ccc2c(c1)O[C@@H](c1ccc(OC)c(OC)c1)C[C@H]2NC(=O)C1(c2ccc3c(c2)OC(F)(F)O3)CC1 | cell-free assay, competition with immobilised ligand | 1 µM | remaining binding | 100%
CCN(CC)c1ccc(C2=NNC(=O)CC2C)cc1[N+](=O)[O-] (stereo not shown) | enzyme activity, inhibitor | 10 µM | remaining activity | 89%
Fc1ccc(-c2ncn(-c3ccc4ccccc4c3)c2-c2ccncc2)cc1 | cell-free assay, TR-FRET | 1 µM | inhibition | 14%
O=C(O)c1cc(-c2ccc(C3CCNCC3)cc2)c2ccc(-c3ccc(C(F)(F)F)cc3)cc2c1 | cell-free assay, competition with immobilised ligand | 1 µM | remaining binding | 81%
Cc1ccc(NC(=O)c2ccc(C)c(C(F)(F)F)c2)cc1C#Cc1nn(C2CCC(O)CC2)c2ncnc(N)c12 (stereo not shown) | cell-free assay | 10 µM | remaining signal | 105%
O=C(CSc1nc2nccnc2c(=O)n1CCc1ccccc1)Nc1nccs1 | enzyme activity, inhibitor | 10 µM | inhibition | 1%
CN(C)C(=O)Cn1cc(-c2nc(C3(c4ccc(-c5cnc(N)nc5)cc4)CC3)no2)cn1 | cell-free assay, competition with immobilised ligand | 1 µM | remaining binding | 97%
Fc1ccc(-c2c(-c3ccncc3)ncn2-c2ccc(-c3ccccc3)cc2)cc1 | cell-free assay, TR-FRET | 1 µM | inhibition | 21%
CCCOc1ccc([C@@H]2[C@@H](C(=O)O)[C@H](c3ccc4c(c3)OCO4)CN2CC(=O)Nc2c(CC)cccc2CC)cc1 | cell-free assay, competition with immobilised ligand | 1 µM | remaining binding | 64%
Fc1ccc(-c2ncn(C3=CCCCC3)c2-c2ccncc2)cc1 | cell-free assay, TR-FRET | 1 µM | inhibition | 19%
NS(=O)(=O)c1cc(NC(=O)Cc2ccccc2)ccc1Oc1cccc(Cl)c1 | cell-free assay, competition with immobilised ligand | 1 µM | remaining binding | 100%
COc1cc(Cl)c(C(=O)N[C@@H](CN[C@H]2CC[C@@H](N)CC2)Cc2ccc(C#N)cc2)cc1-c1ccc(CN[C@H](C)c2ccc(C)cc2)o1 | enzyme activity, inhibitor | 1 µM | remaining activity | 103%
CN1CC(Oc2cnc(C#N)cc2-c2ccn3nc(NC(=O)C4CC4)cc3c2)C1 | enzyme activity, inhibitor | 1 µM | inhibition | -9%
CC(C)(C)c1nc(-c2cccc(NS(=O)(=O)c3c(F)cccc3F)c2F)c(-c2ccnc(N)n2)s1 | enzyme activity, inhibitor, radiometric | 1 µM | remaining activity | 22%
Cc1sc(C(=O)NC2COC2)cc1-n1cc(NC(=O)Nc2c(F)cccc2Cl)cn1 | enzyme activity, inhibitor | 10 µM | remaining activity | 104%
C[S+]([O-])c1ccc(-c2nc(-c3ccncc3)c(-c3ccc(F)cc3)[nH]2)cc1 (stereo not shown) | cell-free assay | 0.5 µM | remaining signal | 101%
COc1cc(-c2cc(-c3ccc(N4CCNCC4)cc3)cnc2C)cc(OC)c1OC | enzyme activity, inhibitor | 1 µM | inhibition | 32%
O=C(NS(=O)(=O)c1ccc(NCC2CCOCC2)c([N+](=O)[O-])c1)c1ccc(N2CCN(Cc3ccc(C(F)(F)F)cc3-c3ccc(Cl)cc3)CC2)cc1Oc1cnc2[nH]ccc2c1 | cell-free assay, competition with immobilised ligand | 1 µM | remaining binding | 93%
Fc1ccc(-c2c(-c3ccncc3)ncn2-c2ccccc2)cc1 | cell-free assay, TR-FRET | 1 µM | inhibition | 21%
Cc1ccc(Nc2nccc(N(C)c3ccc4c(C)n(C)nc4c3)n2)cc1S(N)(=O)=O | cell-free assay | 0.5 µM | remaining signal | 103%
Cc1cc(NC(=O)c2cccc3cc(-c4cccc5[nH]nc(N)c45)ccc23)ccc1F | enzyme activity, inhibitor | 0.1 µM | activity vs control | 120%
Cc1ccc(C(=O)Nc2ccc(CN3CCN(C)CC3)c(C(F)(F)F)c2)cc1C#Cc1cnc2cccnn12 | cell-free assay | 23.5 nM | remaining signal | 98%
COc1cc2ncnc(Nc3ccc(F)c(Cl)c3)c2cc1OCCCN1CCOCC1 | cell-free assay | 0.5 µM | remaining signal | 99.6%
COc1cccc(F)c1Cn1cnc(-c2ccncc2)c1-c1ccc(F)cc1 | cell-free assay, TR-FRET | 1 µM | inhibition | 19%
c1ccc(-c2[nH]ncc2-c2ccnc3ccccc23)nc1 | cell-free assay | 0.5 µM | remaining signal | 41.6%
CO[C@@H](C)c1c(Nc2ccc([C@@H](N(C)C(=O)C3CCS(=O)(=O)CC3)C(F)(F)F)cc2)cnc2cc(Cl)nn12 | cell-free assay, competition with immobilised ligand | 1 µM | remaining binding | 95%
Cc1cccc(-c2[nH]c(C(C)(C)C)nc2-c2ccc3c(c2)OCO3)n1 | cell-free assay | 0.5 µM | remaining signal | 35.8%
CO[C@H]1CC[C@H](CNc2ccc(S(=O)(=O)NC(=O)c3ccc(N4CCN(CC5=C(c6ccc(Cl)cc6)CC(C)(C)CC5)CC4)cc3Oc3cnc4[nH]ccc4c3)cc2[N+](=O)[O-])CC1 | cell-free assay, competition with immobilised ligand | 1 µM | remaining binding | 84%
